Results: publication PMC6221991 (Structure (London, England : 1993), 2018)
Blank lines part the entries; values can stand above or below the molecule they belong to.

Key:
3T3-L1 cells = assay: Differentiation of 3T3-L1 cells; format: cell-based, Mus musculus; conditions: for RNA-seq differential gene expression: 3T3-L1 cells, 6 days
How it was run: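 Mouse 3T3-L1 embryo fibroblasts grown in DMEM with 10% heat-inactivated FBS, 2mM L-glutamine and 1% penicillin/streptomycin at 37 °C, 5% CO2. Test compound (1μM) added from the first day of differentiation; six days' incubation. Lipid droplets stained with Oil Red. Gene expression by qPCR: SYBR green, ΔΔ-Ct method normalised to Tbp. RNA-seq used stranded (dUTP) cDNA libraries. Mean ± SEM.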

PPRE = assay: full length PPRE transactivation assay; format: cell-based; conditions: for EC50 PPRE: full length PPRE assay
[1] = Plasma exposure following oral administration in mice; format: in vivo, C57BL/6 mice
human PPARα (hPPARα) = target: T1, human PPARα (hPPARα) (Homo sapiens, UniProt Q07869); assay: PPARα GAL-4 transactivation assay in HEK293T cells; format: cell-based
T1 sequence (Q07869 239-466 limits assumed): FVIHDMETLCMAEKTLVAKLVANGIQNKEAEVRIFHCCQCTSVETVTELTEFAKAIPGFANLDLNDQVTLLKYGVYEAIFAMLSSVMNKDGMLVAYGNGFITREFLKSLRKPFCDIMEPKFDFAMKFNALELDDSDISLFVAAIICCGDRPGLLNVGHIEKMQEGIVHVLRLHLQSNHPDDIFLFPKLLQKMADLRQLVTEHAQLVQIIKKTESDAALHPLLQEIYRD

His-PPARγ = target: T2, His-PPARγ (Homo sapiens, UniProt P37231); assay: TR-FRET NR box peptide recruitment assay; format: biochemical; conditions: FITC-labeled peptides
T2 sequence (P37231 1-505): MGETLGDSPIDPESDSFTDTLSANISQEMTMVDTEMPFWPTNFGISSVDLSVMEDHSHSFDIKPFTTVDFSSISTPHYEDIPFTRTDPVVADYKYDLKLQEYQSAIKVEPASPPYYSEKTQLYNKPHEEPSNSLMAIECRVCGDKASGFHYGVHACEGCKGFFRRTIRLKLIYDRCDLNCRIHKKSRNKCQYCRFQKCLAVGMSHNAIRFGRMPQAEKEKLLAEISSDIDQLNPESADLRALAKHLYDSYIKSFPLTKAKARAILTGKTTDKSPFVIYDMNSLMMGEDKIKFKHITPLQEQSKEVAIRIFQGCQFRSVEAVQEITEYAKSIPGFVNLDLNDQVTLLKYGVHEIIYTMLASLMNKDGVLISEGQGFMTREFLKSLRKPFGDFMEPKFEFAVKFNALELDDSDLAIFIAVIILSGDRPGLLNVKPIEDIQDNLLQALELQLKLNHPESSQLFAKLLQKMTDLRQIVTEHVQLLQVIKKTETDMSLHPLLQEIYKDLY

PPARγ Gal-4 = target: T3, PPARγ Gal-4 (Homo sapiens, UniProt P37231); assay: Gal4-PPARγ-LBD cell-based transactivation assay in HEK293T cells
T3 sequence (P37231 238-503 limits assumed): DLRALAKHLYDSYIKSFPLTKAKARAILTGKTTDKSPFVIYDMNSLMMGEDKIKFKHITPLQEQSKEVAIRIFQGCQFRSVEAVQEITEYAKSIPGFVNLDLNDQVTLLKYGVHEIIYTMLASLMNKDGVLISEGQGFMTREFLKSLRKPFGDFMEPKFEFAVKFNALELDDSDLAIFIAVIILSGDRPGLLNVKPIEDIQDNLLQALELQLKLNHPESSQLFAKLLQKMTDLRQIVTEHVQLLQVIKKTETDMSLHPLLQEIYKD

hPPARδ = target: T4, hPPARδ (Homo sapiens, UniProt Q03181); assay: hPPARδ-Gal4 transactivation assay; format: cell-based; conditions: Figure S1A
T4 sequence (Q03181 1-441): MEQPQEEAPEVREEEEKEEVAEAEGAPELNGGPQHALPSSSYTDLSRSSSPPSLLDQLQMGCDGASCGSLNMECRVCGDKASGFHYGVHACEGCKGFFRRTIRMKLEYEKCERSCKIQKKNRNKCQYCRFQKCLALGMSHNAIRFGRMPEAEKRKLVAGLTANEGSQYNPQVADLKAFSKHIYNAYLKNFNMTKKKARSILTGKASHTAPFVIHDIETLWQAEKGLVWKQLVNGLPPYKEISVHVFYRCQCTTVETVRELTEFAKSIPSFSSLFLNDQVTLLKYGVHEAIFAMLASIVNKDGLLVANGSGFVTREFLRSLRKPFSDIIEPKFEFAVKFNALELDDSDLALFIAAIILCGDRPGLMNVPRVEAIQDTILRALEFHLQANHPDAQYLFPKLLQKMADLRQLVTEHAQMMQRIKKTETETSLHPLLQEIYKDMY

[2] = target: T5, phosphorylation of PPARγ at S273 (pS273) (Homo sapiens, UniProt P37231); assay: In vitro Cdk5 kinase assay, phosphorylation of PPARγ at S273; format: biochemical; conditions: vs DMSO only controls
T5 sequence (P37231 1-505): T2 sequence (P37231 1-505)
How it was run: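 1 μg immuno-purified WT PPARγ substrate pre-incubated with test compound for 30 min. Active Cdk5/p35 kinase then added in 25 mM Tris-HCl pH 7.5, 5 mM β-glycerophosphate, 2 mM DTT, 0.1 mM Na3VO4, 10 mM MgCl2 and 20 μM ATP, for 15 min at 30 °C. After SDS–PAGE, phospho-Ser in the K/R-S-P-K/R motif was detected with an anti-CDK-substrate antibody.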

[3] = target: T5, phosphorylation of PPARγ at S273 (pS273); conditions: ref Choi et al., 2010; cited from earlier work
PPARγ LBD = target: T6, PPARγ LBD (human, UniProt P37231 231-505); assay: cross-linking
T6 sequence (looked up): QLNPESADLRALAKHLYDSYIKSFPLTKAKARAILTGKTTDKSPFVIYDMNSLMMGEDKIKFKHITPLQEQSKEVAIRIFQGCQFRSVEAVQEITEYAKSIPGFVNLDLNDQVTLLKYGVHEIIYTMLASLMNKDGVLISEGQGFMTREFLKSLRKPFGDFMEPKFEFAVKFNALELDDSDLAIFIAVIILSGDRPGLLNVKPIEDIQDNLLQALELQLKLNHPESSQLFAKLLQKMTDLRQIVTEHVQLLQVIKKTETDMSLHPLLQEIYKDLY

- EC50 (PPRE; read-out: EC50 PPRE): 10 nM
Molecule: CN(CCOc1ccc(CC2SC(=O)NC2=O)cc1)c1ccccn1 (centres unmarked) [Rosiglitazone, reference compound]
- RNA-seq differential gene expression (3T3-L1 cells): robust activation of a large gene set containing many known PPARγ target genes

Molecule: Cc1c(C)n(Cc2ccc(-c3ccccc3C(=O)O)cc2)c2ccc(C(=O)N[C@@H](C)c3ccc([N+](=O)[O-])cc3)cc12 [SR1664, reference compound]
- EC50 PPRE (PPRE): No activity
- plasma concentration ([1]; C57BL/6 mice, oral, 40mg.kg−1, two hours after dosing): less than 1 μM
- EC50 (human PPARα (hPPARα); read-out: EC50 PPARα GAL-4): 8600 nM

- PPARγ interaction with coactivator NR box peptides p300 and SRC1–2 (His-PPARγ): no enhanced interaction
- PPARγ interaction with corepressor peptides NCOR1–3 and SMRT-2 (His-PPARγ): increased
- EC50 PPRE (PPRE): No activity
- EC50 (PPARγ Gal-4; EC50 PPARγ Gal-4, HEK293T): 2760 nM
- Max.Stim. PPARγ Gal-4 (PPARγ Gal-4; HEK293T): 10%
- concentration at 2 h ([1]; C57BL/6, mouse, plasma, po, 40 mg.kg−1): 70 µM
- EC50 PPARα GAL-4 (human PPARα (hPPARα)): No activity
- transcriptional agonism, hPPARα-Gal4 transactivation (human PPARα (hPPARα); Figure S1A): no transcriptional agonism
- transcriptional agonism, hPPARδ-Gal4 transactivation (hPPARδ): no transcriptional agonism
- % inhibition p273-PPARγ ([2]; 20μM, 20 µM): 77%
- inhibition at 2 µM ([2]; read-out: % inhibition p273-PPARγ, 2μM): 25%
Molecule: Cc1c(C)n(Cc2ccc(C(C)(C)C(=O)O)cc2)c2ccc(C(=O)N[C@@H](C)c3cccc(C4CC4)c3)cc12 [SR11023, (S)-2-(4-((5-((1-(3-cyclopropylphenyl)ethyl)carbamoyl)-2,3-dimethyl-1H-indol-1-yl)methyl)phenyl)-2-methylpropanoic acid]
- RNA-seq differential gene expression (3T3-L1 cells): very modest regulation of only a small subset of PPARγ controlled genes
- adipogenic activity (lipid formation, aP2 and cd36 expression) (3T3-L1 cells; differentiated 3T3-L1 cells, 1μM, six days): minimal adipogenic activity
- shift of the dose response curve for rosiglitazone in the GAL4-PPARG assay (PPARγ Gal-4; data not shown): significantly right-shift the dose response curve for rosiglitazone

- PPARγ interaction with coactivator NR box peptides p300 and SRC1–2 (His-PPARγ): enhanced the association
- PPARγ interaction with corepressor peptides NCOR1–3 and SMRT-2 (His-PPARγ): facilitated dissociation
Molecule: MRL24
- inhibition of p273-PPARγ compared with Rosi [3]: More potent than Rosi to inhibit p273 ([Choi et al., 2010])

- binding result (PPARγ LBD): binds
Molecule: LTERHKILHRLLQEGSPSD [SRC1–2 NR box peptide]
